An excerpt weighted towards active compounds, which were near 1.6% of everything screened.
HTRA1 inh = HTRA1 (human) protease inhibition. recombinant HTRA1, FP-rhodamine activity-based probe, fluorescence polarization. Q92743. 0.5% of 340,000 active. inhibition, % at 5.96 µM; in the data active = inhibition above about 36%;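 note: 0% = enzyme with DMSO and 100% = wells lacking enzyme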
ABHD4 inh = inhibits mouse alpha/beta hydrolase domain 4; purified mABHD4, FP-Rh probe fluorescence polarization; inhibition, % at 8.92 µM; Q8VD66; 0.54% of 370,000 active;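 active = inhibition exceeding the mean over every tested compound plus 3 SD, cut at about 30% in these data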;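 note: 0% = plate median of compound wells and 100% = S159A mutant with DMSO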
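system = mouse ABHD4 enzyme, wild type | medium = HEPES pH 7.0, NaCl, Pluronic buffer | also added = FP-Rh probe | incubation = Enzyme–compound pre-incubation 45 min, then probe 60 min, both 25 °C | technique = fluorescence polarization, excitation 525 nm, emission 598 nm, BODIPY TMR filters | controls = S159A mutant high control, sample median low control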
SIAE primary = human SIAE inhibition, primary screen. AID 1053197. inhibition, % at 9.66 µM. SIAE FP-Rh probe binding, fluorescence polarization. Q9HAT2. 0.69% of 370,000 active;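 active = inhibition above a cutoff: mean of compounds within the control limits plus 3 SD of those, cut at about 17% in these data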;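 note: 0% = plate median of compound wells and 100% = probe without SIAE protein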
Target sequence (Q9HAT2 whole entry, looked up): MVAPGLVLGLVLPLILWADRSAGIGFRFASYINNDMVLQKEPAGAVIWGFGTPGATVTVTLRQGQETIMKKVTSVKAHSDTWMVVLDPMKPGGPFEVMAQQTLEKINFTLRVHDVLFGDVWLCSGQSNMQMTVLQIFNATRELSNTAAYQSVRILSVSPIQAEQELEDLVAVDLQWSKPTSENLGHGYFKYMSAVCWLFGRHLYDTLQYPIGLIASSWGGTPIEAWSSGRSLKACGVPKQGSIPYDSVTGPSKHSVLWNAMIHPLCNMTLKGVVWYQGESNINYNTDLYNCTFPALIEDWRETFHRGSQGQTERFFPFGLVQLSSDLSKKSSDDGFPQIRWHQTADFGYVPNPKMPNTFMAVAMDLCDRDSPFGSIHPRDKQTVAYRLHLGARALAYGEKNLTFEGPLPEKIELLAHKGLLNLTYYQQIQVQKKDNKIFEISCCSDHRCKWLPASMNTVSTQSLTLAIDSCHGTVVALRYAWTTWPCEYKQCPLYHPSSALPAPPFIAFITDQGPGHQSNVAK
DAGLB inhibitor = blocks human DAGLB lipase activity; inhibition, % at 5.17 µM; 0.059% of 340,000 active; Q8NCG7; AID 504411; HEK293T DAGLB membrane lysate, EnzChek fluorogenic substrate; in the data active = inhibition above about 34%;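 note: 0% = enzyme with vehicle and 100% = wells lacking enzyme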
TCR CD3 inh = blocks the human TCR-CD3 interaction. TAMRA-labeled TCR probe fluorescence, biochemical. 0.37% of 360,000 active. inhibition, % at 9.4 µM; in the data active = inhibition above about 19%;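 note: recombinant mutant TCR 2C K166C tagged with TAMRA read by polarization; 0% = receptor in buffer alone and 100% = receptor with positive control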
HTRA1 conf = confirmation of human HTRA1 inhibitors; shares compounds with HTRA1 inh; recombinant HTRA1, FP-rhodamine activity-based probe, fluorescence polarization; inhibition, % at 5.96 µM; 66% of 1,600 active; AID 540248;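 active = mean inhibition over three repeats above a set limit taken from the earlier primary screen, cut at about 37% in these data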;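 note: 0% = HTRA1 with DMSO and 100% = wells lacking HTRA1; inhibitors block probe binding so polarization drops and inhibition rises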
Numbers without * were called inactive; nt = no result given; + = active, no number.

SMILES	HTRA1 inh	ABHD4 inh	SIAE primary	DAGLB inhibitor	TCR CD3 inh	HTRA1 conf
COC(=O)C[C@@H]1CC[C@@H]2[C@@H](COc3ccc(NC(=O)Nc4ccc(F)cc4)cc3C(=O)N2C)O1	nt	2	1	nt	nt	nt
Cc1[nH]c2ccccc2c1/C=N/NC(=O)c1cccc(S(=O)(=O)Nc2cccc(C(F)(F)F)c2)c1	31	-21	19*	1	5	nt
Cc1ccnc(SCc2cc(=O)c(OC(=O)c3ccc(C)c([N+](=O)[O-])c3)co2)n1	nt	1	1	nt	nt	nt
Cc1ccc(NS(=O)(=O)c2ccc(NC(=O)CSc3ccc(Cl)cc3)cc2)c(C)c1	-31	-27	-2	-8	23*	nt
COC(=O)C1=C(C)N(C)C(=NCc2ccc3c(c2)OCO3)NC1c1ccc(Cl)cc1 (stereo not drawn)	nt	0	6	nt	-1	nt
Oc1c(CN2CCCCC2)cc(COCc2ccccc2)c2cccnc12	65*	14	-3	5	-6	72*
Cc1cccc2sc(NNC(=O)c3cc(-c4cccs4)nc4ccccc34)nc12	44*	-1	-4	7	-11	42*
COCCNC(=O)C(c1ccc(F)cc1)N(Cc1ccccc1)C(=O)CCC(=O)Nc1ccccn1 (stereo not drawn)	1	-1	-2	0	-5	nt
Cc1ccc(NC(=O)NNC(=O)CSC2CCc3ccccc32)c(C)c1 (stereo not drawn)	nt	9	0	nt	-6	nt
CCOC(=O)N1CCN(S(=O)(=O)c2ccc(C(=O)Nc3sc4c(c3C(=O)OC)CCN(C)C4)cc2)CC1	53*	2	-5	-1	-3	49*
Cc1cccc(NC(=O)COc2coc(CN3CCN(c4ccccc4)CC3)cc2=O)c1C	57*	2	-3	-1	6	10
Cc1ccc(Cn2c(=N)c(C(=O)NCc3ccco3)cc3c(=O)n4ccccc4nc32)cc1	42*	12	-3	5	8	-36
CCN(CC)c1ccc(N=Nc2ncn[nH]2)cc1	nt	-7	-3	nt	-3	nt
C[C@H](NS(=O)(=O)c1ccc(Cl)cc1)C(=O)OCC(=O)c1ccc[nH]1	38*	-5	-3	-3	-6	-1
CCCCCCCCN1C(=O)[C@@H](CC(=O)NCc2ccc(OC)c(OC)c2)C[C@@]2(C(=O)OC)C1=C[C@H](C(C)C)O[C@@H]2C1CC1	nt	-8	-3	nt	nt	nt
Cc1noc(C)c1C(=O)N1CCC(n2nnc3ncccc32)CC1	nt	2	5	nt	nt	nt
CCC(=O)NC(c1cccs1)c1ccc2cccnc2c1O (stereo not drawn)	41*	6	3	8	-10	46*
COC(=O)CCC(=O)OC1(C)C(=O)C2=CN(C3CCCC3)C(c3ccc(OC)cc3)=CC2=C(Br)C1=O (stereo not drawn)	61*	9	6	6	-4	52*
CCn1c2ccccc2c2cc(NC(=O)CSc3nnc(-c4cccc(Cl)c4)o3)ccc21	-7	-4	27*	-3	-4	nt
Cc1ccccc1Cn1cnc2c(cnn2C(C)(C)C)c1=O	-3	-2	5	-6	-6	nt
COc1cc(C(C(=O)NC(C)(C)C)N(C(=O)CNC(=O)c2cccs2)c2ccc(C(C)C)cc2)cc(OC)c1OC (stereo not drawn)	39*	5	5	0	-7	49*
Oc1ccc(/C=N/N2CCN(C3c4ccccc4-c4ccccc43)CC2)cc1O	38*	29	5	7	13	+
CN(Cc1ccccc1)C(=O)OCc1cn(Cc2ccccc2)nn1	nt	0	0	nt	nt	nt
O=C(CCn1nnc2ccccc21)N1CCN(c2cccc(C(F)(F)F)c2)CC1	nt	-2	2	nt	nt	nt
O=C(O)C1C2C=CC(C2)C1C(=O)NCc1cccc(Cl)c1 (stereo not drawn)	1	-1	-3	-1	-4	nt
SMILES	HTRA1 inh	ABHD4 inh	SIAE primary	DAGLB inhibitor	TCR CD3 inh	HTRA1 conf
O=C(Nc1ccc(F)cc1)Nc1nnc([C@@H]2C[C@H](O)[C@@H](CO)O2)s1	nt	5	-3	nt	17	nt
Oc1ccc(N=Cc2ccc(-c3cccs3)s2)cc1	62*	86*	45*	3	43*	-27
Oc1c(C(Nc2nccs2)c2ccc(C(F)(F)F)cc2)ccc2cccnc12 (stereo not drawn)	43*	7	-1	5	5	54*
Cc1ccccc1NC(=O)[C@@H]1CC(=O)O[C@@H]1c1ccccc1	nt	1	-4	nt	nt	nt
Cc1ccc(O)c(CNCCNCc2cc(C)ccc2O)c1	38*	13	3	-17	4	53*
CCOc1cccc(C(=O)Nc2ccc(N(CC)CC)cc2)c1	4	-1	7	0	0	nt
O=C(Nc1cccc(C(F)(F)F)c1)c1cc2ncc(Br)cn2n1	-9	-5	-11	-5	7	nt
COc1ccc(C(=O)Oc2ccc3oc(=O)sc3c2)cc1	45*	-12	-25	10	1	6
